Measurements gathered from unrelated publications.
Protocols differ between the studies behind these lines.
Target: Mitogen-activated protein kinase kinase kinase 1 (MAP3K1, Homo sapiens, UniProt Q13233)

SMILES	observed	mode	method	tested at	endpoint	value
Oc1cccc(-c2nc(N3CCOCC3)c3oc4ncccc4c3n2)c1	enzyme activity	inhibitor	–	10 µM	remaining activity	97%
Cc1ccc(C(=O)Nc2ccc(CN3CCN(C)CC3)c(C(F)(F)F)c2)cc1C#Cc1cnc2cccnn12	enzyme activity	inhibitor	–	23.5 nM	remaining activity	82%
FC(F)(F)Oc1cccc(-c2cnc3ccc(-c4ccncc4)nn23)c1	enzyme activity	inhibitor	radiometric	1 µM	activity vs control	94%
Cc1sc(C(=O)NC2COC2)cc1-n1cc(NC(=O)Nc2c(F)cccc2Cl)cn1	enzyme activity	inhibitor	–	10 µM	remaining activity	94.5%
CS(=O)(=O)NCC[C@H](NC(=O)c1cncc2c1cnn2-c1ccc(F)cc1)c1ccnc(S(C)(=O)=O)c1	cell-free assay	–	competition with immobilised ligand	1 µM	remaining binding	100%
Nc1ncnc2occ(-c3ccc(NC(=O)Nc4cc(C(F)(F)F)ccc4F)cc3)c12	cell-free assay	inhibitor	–	20 µM	remaining signal	6.9%
Cn1c(=O)n(-c2ccc(C(C)(C)C#N)cc2)c2c3cc(-c4cnc5ccccc5c4)ccc3ncc21	enzyme activity	inhibitor	–	10 µM	remaining activity	67%
CC(C)(C)c1nc(-c2cccc(NS(=O)(=O)c3c(F)cccc3F)c2F)c(-c2ccnc(N)n2)s1	enzyme activity	inhibitor	radiometric	1 µM	remaining activity	84%
COc1cc(/C=C/C(=O)CC(=O)/C=C/c2ccc(O)c(OC)c2)ccc1O	enzyme activity	inhibitor	–	1 µM	activity vs control	89%
COc1cc(Nc2cnc(C#N)c(O[C@H](C)CN(C)C)n2)ncc1-c1cnn(C)c1	enzyme activity	inhibitor	radiometric	1 µM	remaining activity	92%
CC(C)(C)c1nc2c(s1)c1nc(N)ncc1c1ccc(NS(=O)(=O)c3c(F)cccc3F)c(F)c12	enzyme activity	inhibitor	radiometric	1 µM	remaining activity	90%
CC1CCCN1c1nccc(-c2cnn3ncccc23)n1 (stereo not shown)	binding	–	–	1 µM	remaining binding	87%
CN(C)C(=O)Cn1cc(-c2nc([C@@](C)(c3ccc(-c4cnc(N)nc4)cc3)C3CC3)no2)cn1	cell-free assay	–	competition with immobilised ligand	1 µM	remaining binding	90%
O=C(Nc1cnn(-c2csc(C(=O)NC3COC3)c2)c1)Nc1c(F)cccc1Cl	enzyme activity	inhibitor	–	5 µM	remaining activity	98.7%
CN(C)C(=O)Cn1cc(-c2nc(C3(c4ccc(-c5cnc(N)nc5)cc4)CC3)no2)cn1	cell-free assay	–	competition with immobilised ligand	1 µM	remaining binding	77%
CC(C)(O)[C@H]1CC[C@H](Nc2ccc3ncc(-c4cccc(C(F)(F)F)c4)n3n2)CC1	enzyme activity	inhibitor	–	1 µM	remaining activity	99%
